Measured values reported in ChEMBL document CHEMBL1142692, “Synthesis and biological evaluation of meperidine analogues at monoamine transporters” (J Med Chem, 2005).
Several values for one entry are separate records, joined by “and”; a condition that tells them apart may be missing. Equal values may be shown once.

Assays:
[1] = target: T1, Monoamine transporters; serotonin & dopamine (Homo sapiens) (UniProt P31645+Q01959); assay: Ratio of binding affinity of dopamine and serotonin transporters; assay type: protein assay
T1 sequence (P31645 whole entry, looked up): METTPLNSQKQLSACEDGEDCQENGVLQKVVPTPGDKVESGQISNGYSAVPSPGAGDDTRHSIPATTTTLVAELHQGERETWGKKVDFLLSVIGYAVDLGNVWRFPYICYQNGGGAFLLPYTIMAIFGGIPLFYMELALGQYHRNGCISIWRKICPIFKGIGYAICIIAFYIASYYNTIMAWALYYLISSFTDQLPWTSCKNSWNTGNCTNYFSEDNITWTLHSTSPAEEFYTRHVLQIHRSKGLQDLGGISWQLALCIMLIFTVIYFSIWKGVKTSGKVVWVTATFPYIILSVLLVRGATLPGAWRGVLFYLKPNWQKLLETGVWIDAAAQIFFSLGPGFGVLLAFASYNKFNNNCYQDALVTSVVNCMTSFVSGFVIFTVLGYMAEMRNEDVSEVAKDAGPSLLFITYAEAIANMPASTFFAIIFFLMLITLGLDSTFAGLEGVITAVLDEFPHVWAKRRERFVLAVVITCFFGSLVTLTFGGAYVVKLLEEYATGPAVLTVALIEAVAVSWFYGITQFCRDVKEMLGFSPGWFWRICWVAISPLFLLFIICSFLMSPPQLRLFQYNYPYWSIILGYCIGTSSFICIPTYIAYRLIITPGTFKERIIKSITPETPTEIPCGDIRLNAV
T1 sequence (Q01959 whole entry, looked up): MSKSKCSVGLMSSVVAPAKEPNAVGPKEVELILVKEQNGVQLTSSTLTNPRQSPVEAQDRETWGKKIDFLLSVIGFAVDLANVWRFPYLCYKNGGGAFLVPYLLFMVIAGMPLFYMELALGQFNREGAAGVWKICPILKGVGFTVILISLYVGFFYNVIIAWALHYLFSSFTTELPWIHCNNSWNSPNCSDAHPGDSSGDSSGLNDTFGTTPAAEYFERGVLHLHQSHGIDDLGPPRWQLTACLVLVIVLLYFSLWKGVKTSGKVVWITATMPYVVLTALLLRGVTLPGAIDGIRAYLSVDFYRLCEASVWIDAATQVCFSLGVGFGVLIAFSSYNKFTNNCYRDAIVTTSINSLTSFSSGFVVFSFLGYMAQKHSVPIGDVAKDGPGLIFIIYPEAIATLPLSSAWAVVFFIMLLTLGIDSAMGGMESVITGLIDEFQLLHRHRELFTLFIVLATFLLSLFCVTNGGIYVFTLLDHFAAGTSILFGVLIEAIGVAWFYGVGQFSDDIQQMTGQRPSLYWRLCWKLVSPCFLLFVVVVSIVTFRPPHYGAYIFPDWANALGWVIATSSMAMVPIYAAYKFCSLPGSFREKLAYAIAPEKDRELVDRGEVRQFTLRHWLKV
Method in brief: (§1)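 Ratio of Ki values, DAT/SERT. DAT Ki from [3H]WIN 35,428 (1.5 nM) competition in rat caudate-putamen membranes on ice, 1 h. SERT Ki from [3H]paroxetine (0.2 nM) binding to rat midbrain membranes, 90 min at room temperature, with 1 µM citalopram defining nonspecific binding.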

[2] = Ratio of binding affinity of mu-opioid receptor and serotonin transporter
[3] = Ratio of binding affinity of mu-opioid receptor and dopamine transporter
[4] = target: T2, Norepinephrine transporter (Rattus norvegicus, UniProt Q9WTR4); assay: Inhibition of [3H]-nisoxetine binding to rat norepinephrine transporter
T2 sequence (Q9WTR4 whole entry): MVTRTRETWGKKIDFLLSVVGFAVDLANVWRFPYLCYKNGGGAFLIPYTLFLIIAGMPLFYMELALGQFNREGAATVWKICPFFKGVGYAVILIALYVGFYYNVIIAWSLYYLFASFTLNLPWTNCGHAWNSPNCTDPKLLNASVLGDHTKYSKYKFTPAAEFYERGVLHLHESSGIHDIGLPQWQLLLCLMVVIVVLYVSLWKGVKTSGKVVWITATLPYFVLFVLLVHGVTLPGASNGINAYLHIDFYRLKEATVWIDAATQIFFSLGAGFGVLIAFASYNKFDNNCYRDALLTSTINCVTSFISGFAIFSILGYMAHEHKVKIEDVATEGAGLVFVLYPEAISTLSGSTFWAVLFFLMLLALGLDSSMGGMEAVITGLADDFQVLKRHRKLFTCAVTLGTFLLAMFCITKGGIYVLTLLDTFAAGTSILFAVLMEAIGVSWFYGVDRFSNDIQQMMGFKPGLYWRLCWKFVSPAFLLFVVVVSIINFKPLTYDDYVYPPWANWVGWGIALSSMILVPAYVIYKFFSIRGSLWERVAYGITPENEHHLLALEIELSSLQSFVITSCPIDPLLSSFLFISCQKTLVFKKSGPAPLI
Method in brief: (§2)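 Male Sprague-Dawley rat frontal cortex membranes in 50 mM Tris, 120 mM NaCl, 5 mM KCl, pH 7.4, 8 mg tissue per tube. Incubated with [3H]nisoxetine (final 0.5 nM) for 1 h on ice, then filtered. Desipramine defines nonspecific binding. Single-concentration values are % specific binding remaining at 10 µM. Mean ± SEM of three experiments in triplicate.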

[5] = target: T3, Sodium-dependent dopamine transporter (Rattus norvegicus, UniProt P23977); assay: Inhibitory concentration against [3H]DA uptake in rat brain tissue; assay type: functional, tissue-based
T3 sequence (P23977 whole entry): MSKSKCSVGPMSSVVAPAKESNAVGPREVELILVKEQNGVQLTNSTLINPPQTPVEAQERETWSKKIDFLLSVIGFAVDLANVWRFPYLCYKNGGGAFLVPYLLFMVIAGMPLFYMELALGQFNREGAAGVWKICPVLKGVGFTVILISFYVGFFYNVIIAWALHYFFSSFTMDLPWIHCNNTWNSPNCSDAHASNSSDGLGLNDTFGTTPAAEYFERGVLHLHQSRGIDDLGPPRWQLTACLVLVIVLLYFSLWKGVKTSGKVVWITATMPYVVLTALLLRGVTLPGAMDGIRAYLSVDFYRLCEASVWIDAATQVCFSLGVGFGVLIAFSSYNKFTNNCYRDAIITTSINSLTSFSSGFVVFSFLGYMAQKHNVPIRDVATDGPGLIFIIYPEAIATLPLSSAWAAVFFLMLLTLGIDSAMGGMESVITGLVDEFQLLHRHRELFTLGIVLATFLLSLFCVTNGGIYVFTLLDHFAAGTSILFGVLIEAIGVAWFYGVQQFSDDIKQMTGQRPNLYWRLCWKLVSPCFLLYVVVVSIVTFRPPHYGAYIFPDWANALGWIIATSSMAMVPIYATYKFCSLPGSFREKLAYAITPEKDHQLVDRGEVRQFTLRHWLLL
Method in brief: (§3)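 Rat caudate-putamen chopped into 225 µm slices, suspended in oxygenated modified Krebs-HEPES buffer at 37 °C. Tissue preincubated 5 min with drug, then [3H]dopamine (final 15 nM) added for 5 min. Uptake stopped with ice-cold buffer and filtration; accumulated label extracted and counted by liquid scintillation. Specific uptake reported after subtracting filter binding. Single-concentration values are % inhibition at 100 µM.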

Mu-type opioid receptor [6] = target: T4, Mu-type opioid receptor (Homo sapiens, UniProt P35372); assay: Inhibition of [3H]DAMGO binding to mu-opioid receptor
T4 sequence (P35372 whole entry): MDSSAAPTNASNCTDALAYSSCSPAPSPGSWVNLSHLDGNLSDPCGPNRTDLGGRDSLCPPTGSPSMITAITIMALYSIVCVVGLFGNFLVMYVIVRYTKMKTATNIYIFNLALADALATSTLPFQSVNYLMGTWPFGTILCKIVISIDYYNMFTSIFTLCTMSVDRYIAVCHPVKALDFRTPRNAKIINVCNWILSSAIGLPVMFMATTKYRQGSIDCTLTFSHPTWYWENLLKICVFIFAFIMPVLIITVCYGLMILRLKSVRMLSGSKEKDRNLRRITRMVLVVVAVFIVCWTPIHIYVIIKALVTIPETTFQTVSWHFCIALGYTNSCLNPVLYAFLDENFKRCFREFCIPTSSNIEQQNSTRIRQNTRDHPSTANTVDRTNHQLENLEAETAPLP

[7] = target: Sodium-dependent dopamine transporter (Rattus norvegicus) (UniProt P23977); assay: Percent inhibition of [3H]dopamine uptake in rat brain tissue at 100 uM; assay type: functional, tissue-based; method in brief: as §3
Chain of Sodium-dependent dopamine transporter (Rattus norvegicus) (P23977 whole entry): as the sequence (P23977 whole entry) above

[8] = target: Sodium-dependent dopamine transporter (Rattus norvegicus) (UniProt P23977); assay: Percent inhibition of [3H]WIN-35428 binding to rat Dopamine transporter at 100 uM
Method in brief: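 Male Sprague-Dawley rat caudate-putamen membranes in modified Krebs-HEPES buffer, pH 7.4. Drug preincubated 5 min, then [3H]WIN 35,428 (final 1.5 nM) added for 1 h on ice, followed by filtration. Value is % inhibition at 100 µM.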

Mu-type opioid receptor [9] = target: T4, Mu-type opioid receptor; assay: Percent inhibition of [3H]DAMGO binding to rat brain mu-opioid receptor at 100 uM; conditions: target entry is the homologue from another species
[10] = target: Sodium-dependent dopamine transporter (Rattus norvegicus) (UniProt P23977); assay: Percent inhibition of [3H]DA uptake in rat brain tissue at 100 uM; assay type: functional, tissue-based; method in brief: as §3
[11] = target: T2, Norepinephrine transporter; assay: Inhibition of [3H]nisoxetine binding to rat norepinephrine transporter at 10 uM; method in brief: as §2
[12] = target: Norepinephrine transporter (Rattus norvegicus) (UniProt Q9WTR4); assay: Percent inhibition of [3H]nisoxetine binding to norepinephrine transporter at 10 uM
Chain of Norepinephrine transporter (Rattus norvegicus) (Q9WTR4 as listed by the source): as the sequence (Q9WTR4 whole entry) above

Mu-type opioid receptor [13] = target: T4, Mu-type opioid receptor; assay: Inhibition of [3H]-DAMGO binding to mu opioid receptor at 10 uM
[14] = Ratio of binding affinity of mu-opioid receptor and dopamine taransporter
[15] = target: T3, Sodium-dependent dopamine transporter; assay: Inhibitory concentration against [3H]dopamine uptake in rat brain tissue; assay type: functional, tissue-based
Method in brief: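 Rat caudate-putamen chopped into 225 µm slices, suspended in Krebs-HEPES buffer pregassed with 95% O2/5% CO2 at 37 °C. Tissue preincubated 5 min with or without drug (highest 100 µM), then [3H]dopamine (15 nM final) added for 5 min. Stopped with ice-cold buffer and filtration; accumulated label extracted and counted by scintillation; filter binding subtracted. Three experiments in triplicate.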

Mu-type opioid receptor [16] = target: T4, Mu-type opioid receptor; assay: Inhibition of [3H]DAMGO binding to mu-opioid receptor at 100 uM
[17] = target: T1, Monoamine transporters; serotonin & dopamine (Homo sapiens); assay: Ratio of binding affinity for dopamine and serotonin transporters; assay type: protein assay; method in brief: as §1
[18] = target: T3, Sodium-dependent dopamine transporter; assay: Inhibition of [3H]-DA uptake in rat brain; assay type: functional, tissue-based; method in brief: as §3
[19] = Ratio of binding affinity for mu-opioid receptor and dopamine transporter
[20] = target: Sodium-dependent dopamine transporter (Rattus norvegicus) (UniProt P23977); conditions: Brain, 100 uM
[21] = target: Sodium-dependent dopamine transporter (Rattus norvegicus) (UniProt P23977); conditions: Brain, 100 uM; remark: listed apart in the source
[22] = Ratio of binding affinity of mu-opioid receptor and Serotonin transporter
[23] = target: T1, Monoamine transporters; serotonin & dopamine (Homo sapiens); assay: Ratio of binding affinity of dopamine and Serotonin transporters; assay type: protein assay; method in brief: as §1
Mu-type opioid receptor [24] = target: T4, Mu-type opioid receptor; assay: Inhibition of [3H]-DAMGO binding to mu-opioid receptor

SMILES	Ratio [1]	Ratio [2]	Ratio [3]	Ki [4] [µM]	IC50 [5]	Ki (Mu-type opioid receptor [6]) [µM]	inhibition [7] [%]	inhibition (Mu-type opioid receptor [9]) [%]	inhibition [12] [%]	also measured
CCOC(=O)C1(c2ccc(Cl)c(Cl)c2)CCN(C)CC1	6.68	109	16.3	74.5	6.01 µM and 1.4 µM	2.04	22			
CN1CCC(C#N)(c2ccc(F)cc2)CC1								15		inhibition [8]: 45%; inhibition [10]: 8%; Ki [11]: 101 µM
CCOC(=O)C1(c2ccc(C)cc2)CCN(C)CC1	7.69	1.66	0.22		76.2 µM	2.67			57.6	
CN1CCC(C#N)(c2ccc(I)cc2)CC1	19.4	40.2						61		inhibition (Mu-type opioid receptor [13]): 93.6%; Ratio [14]: 2.07; IC50 [15]: 36.7 µM; Ki (Mu-type opioid receptor [16]): 17.3 µM
CN1CCC(C#N)(c2ccc3ccccc3c2)CC1	18.9	123	6.53				11	61	88.1	Ki (Mu-type opioid receptor [16]): 15.4 µM
CCOC(=O)C1(c2ccc3ccccc3c2)CCN(C)CC1	158	282	1.78	71.1	3.19 µM and 11.6 µM	2.03	16			
CN1CCC(C#N)(c2ccc(Cl)c(Cl)c2)CC1		49.7				40		46	94.1	Ratio [17]: 3.32; IC50 [18]: 11.1 µM; Ratio [19]: 15
Cc1ccc(C2(C#N)CCN(C)CC2)cc1	3.05	2.96	0.97			40.6			103	inhibition [20]: 22%; inhibition [21]: 46%
CCOC(=O)C1(c2ccc(F)cc2)CCN(C)CC1							47		71.9	Ratio [22]: 4.77; Ratio [23]: 34.7; Ratio (Mu-type opioid receptor [24]): 0.14
CCOC(=O)C1(c2ccc(Cl)cc2)CCN(C)CC1	14.8	15.9	1.08	601		4.41				IC50 [18]: 26.9 µM
CCOC(=O)C1(c2ccc(I)cc2)CCN(C)CC1		111		519	11.1 µM	2.35				
CN1CCC(C#N)(c2ccc(Cl)cc2)CC1	4.31	0.18	1.67					51	106	inhibition [10]: 36%; Ki (Mu-type opioid receptor [16]): 36.8 µM
